system: MCF7; experiment: Antiproliferative activity against human MCF7 cells incubated for 72 hrs by SRB assay; type: functional, cell-based; conditions: MCF7, 72 h
Outline: (§1)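 Sulforhodamine B colorimetric read-out after 72 h drug exposure. Cells kept in DMEM with 10 % FBS and 1 % penicillin/streptomycin at 37 °C under 5 % CO₂, mycoplasma-checked, passaged under 6 months. Compounds given from DMSO stocks diluted in medium, final DMSO ≤ 0.1 % v/v, with DMSO-only parallel cultures as controls. IC50 reported as mean ± SD of three independent determinations, each run in duplicate.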

**Q.** With `Cc1ccc(S(=O)(=O)N2CC(CCn3cnc4c(Br)ncnc43)Oc3cc(Cl)ccc32)cc1` (stereo unspecified) as the compound, how does the IC50 read?
**A.** 6.77 µM

**Q.** Which IC50 does the source give for `Cc1ccc(S(=O)(=O)N2CC(CCn3cnc4c(Cl)nc(Cl)nc43)Oc3ccc(Br)cc32)cc1` (stereo unspecified) here?
**A.** 5.52 µM

system: HCT-116; experiment: Antiproliferative activity against human HCT-116 cells incubated for 72 hrs by SRB assay; type: functional, cell-based; conditions: HCT-116, 72 h; outline: as §1

**Q.** With `Cc1ccc(S(=O)(=O)N2CC(CCn3cnc4c(Br)ncnc43)Oc3cc(Cl)ccc32)cc1` (stereo unspecified) as the compound, how does the IC50 read?
**A.** 12.8 µM

**Q.** `Cc1ccc(S(=O)(=O)N2CC(CCn3cnc4c(Cl)nc(Cl)nc43)Oc3ccc(Br)cc32)cc1` (stereo unspecified) was tested. Which IC50 did it give?
**A.** 7.85 µM

species: Homo sapiens; experiment: Inhibition of human AKT assessed as residual activity at 5 uM relative to control; conditions: not given
Outline: (§2)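 Residual kinase activity determined with each compound at 5×10⁻⁶ and 5×10⁻⁵ M, in singlicate per kinase assay, expressed relative to uninhibited control.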

**Q.** `Cc1ccc(S(=O)(=O)N2CC(CCn3cnc4c(Br)ncnc43)Oc3cc(Cl)ccc32)cc1` (stereo unspecified) was tested. Which Activity did it give?
**A.** 94%

**Q.** For `Cc1ccc(S(=O)(=O)N2CC(CCn3cnc4c(Cl)nc(Cl)nc43)Oc3ccc(Br)cc32)cc1` (stereo unspecified), which Activity is on record?
**A.** 95%

species: Homo sapiens; experiment: Inhibition of human AKT assessed as residual activity at 50 uM relative to control; conditions: not given; outline: as §2

**Q.** Which Activity does the source give for `Cc1ccc(S(=O)(=O)N2CC(CCn3cnc4c(Br)ncnc43)Oc3cc(Cl)ccc32)cc1` (stereo unspecified) here?
**A.** 99%

**Q.** With `Cc1ccc(S(=O)(=O)N2CC(CCn3cnc4c(Cl)nc(Cl)nc43)Oc3ccc(Br)cc32)cc1` (stereo unspecified) as the compound, how does the Activity read?
**A.** 87%

target: 5'-AMP-activated protein kinase catalytic subunit alpha-1 (Homo sapiens) (UniProt Q13131); experiment: Inhibition of human AMPK alpha-1 assessed as residual activity at 5 uM relative to control; conditions: not given; outline: as §2
Sequence (Q13131 whole entry, looked up): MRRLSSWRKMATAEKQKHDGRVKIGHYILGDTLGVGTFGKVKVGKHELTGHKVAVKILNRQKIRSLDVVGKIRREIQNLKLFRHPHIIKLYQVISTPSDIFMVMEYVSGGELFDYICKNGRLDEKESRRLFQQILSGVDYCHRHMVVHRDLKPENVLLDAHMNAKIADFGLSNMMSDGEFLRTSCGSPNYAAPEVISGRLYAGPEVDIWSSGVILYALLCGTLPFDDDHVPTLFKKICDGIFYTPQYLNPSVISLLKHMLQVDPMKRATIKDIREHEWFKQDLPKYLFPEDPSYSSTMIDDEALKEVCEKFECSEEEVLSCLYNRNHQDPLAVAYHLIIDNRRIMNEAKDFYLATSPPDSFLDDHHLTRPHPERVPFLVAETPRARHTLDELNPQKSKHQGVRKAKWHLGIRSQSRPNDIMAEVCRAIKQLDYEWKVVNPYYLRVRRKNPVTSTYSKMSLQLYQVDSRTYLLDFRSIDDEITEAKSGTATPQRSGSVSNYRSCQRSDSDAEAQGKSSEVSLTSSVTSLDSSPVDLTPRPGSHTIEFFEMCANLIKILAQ

**Q.** How did the Activity turn out when `Cc1ccc(S(=O)(=O)N2CC(CCn3cnc4c(Br)ncnc43)Oc3cc(Cl)ccc32)cc1` (stereo unspecified) was run?
**A.** 90%

**Q.** For `Cc1ccc(S(=O)(=O)N2CC(CCn3cnc4c(Cl)nc(Cl)nc43)Oc3ccc(Br)cc32)cc1` (stereo unspecified), which Activity is on record?
**A.** 86%

target: 5'-AMP-activated protein kinase catalytic subunit alpha-1 (Homo sapiens) (UniProt Q13131); experiment: Inhibition of human AMPK alpha-1 assessed as residual activity at 50 uM relative to control; conditions: not given; outline: as §2

**Q.** With `Cc1ccc(S(=O)(=O)N2CC(CCn3cnc4c(Br)ncnc43)Oc3cc(Cl)ccc32)cc1` (stereo unspecified) as the compound, how does the Activity read?
**A.** 73%

**Q.** Which Activity does the source give for `Cc1ccc(S(=O)(=O)N2CC(CCn3cnc4c(Cl)nc(Cl)nc43)Oc3ccc(Br)cc32)cc1` (stereo unspecified) here?
**A.** 70%

target: Epidermal growth factor receptor (Homo sapiens) (UniProt P00533); experiment: Inhibition of human EGFR assessed as residual activity at 5 uM relative to control; conditions: not given; outline: as §2
Sequence (P00533 whole entry): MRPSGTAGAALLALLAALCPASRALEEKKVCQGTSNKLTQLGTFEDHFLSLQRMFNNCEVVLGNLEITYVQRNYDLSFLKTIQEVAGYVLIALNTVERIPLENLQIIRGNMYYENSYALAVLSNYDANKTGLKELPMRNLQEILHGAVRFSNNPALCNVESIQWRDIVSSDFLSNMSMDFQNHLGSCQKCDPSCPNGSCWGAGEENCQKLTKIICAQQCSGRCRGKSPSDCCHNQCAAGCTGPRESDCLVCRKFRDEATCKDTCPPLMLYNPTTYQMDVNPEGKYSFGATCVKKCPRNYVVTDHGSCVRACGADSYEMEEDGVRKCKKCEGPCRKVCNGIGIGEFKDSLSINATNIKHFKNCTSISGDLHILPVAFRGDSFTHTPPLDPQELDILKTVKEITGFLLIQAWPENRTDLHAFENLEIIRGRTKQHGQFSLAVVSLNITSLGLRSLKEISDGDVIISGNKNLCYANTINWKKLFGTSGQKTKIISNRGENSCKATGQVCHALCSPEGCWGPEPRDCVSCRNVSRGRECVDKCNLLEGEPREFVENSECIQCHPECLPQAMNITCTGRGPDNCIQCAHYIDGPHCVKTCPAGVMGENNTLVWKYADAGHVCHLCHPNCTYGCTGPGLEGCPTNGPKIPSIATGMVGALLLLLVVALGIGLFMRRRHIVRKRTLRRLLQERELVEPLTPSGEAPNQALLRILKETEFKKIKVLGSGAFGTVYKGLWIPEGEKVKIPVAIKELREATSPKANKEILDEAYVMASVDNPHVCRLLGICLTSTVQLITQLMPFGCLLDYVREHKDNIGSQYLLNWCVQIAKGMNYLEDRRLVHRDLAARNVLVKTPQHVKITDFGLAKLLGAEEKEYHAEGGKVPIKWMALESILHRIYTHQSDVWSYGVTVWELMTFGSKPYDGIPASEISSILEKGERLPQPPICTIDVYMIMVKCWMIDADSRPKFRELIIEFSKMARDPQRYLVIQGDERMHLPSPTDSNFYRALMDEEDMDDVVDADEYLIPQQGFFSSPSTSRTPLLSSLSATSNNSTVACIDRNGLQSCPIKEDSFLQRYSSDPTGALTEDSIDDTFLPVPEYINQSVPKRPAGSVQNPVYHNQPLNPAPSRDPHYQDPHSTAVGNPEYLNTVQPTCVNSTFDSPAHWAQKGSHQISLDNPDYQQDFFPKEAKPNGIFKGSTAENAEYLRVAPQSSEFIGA

**Q.** With `Cc1ccc(S(=O)(=O)N2CC(CCn3cnc4c(Br)ncnc43)Oc3cc(Cl)ccc32)cc1` (stereo unspecified) as the compound, how does the Activity read?
**A.** 108%

**Q.** With `Cc1ccc(S(=O)(=O)N2CC(CCn3cnc4c(Cl)nc(Cl)nc43)Oc3ccc(Br)cc32)cc1` (stereo unspecified) as the compound, how does the Activity read?
**A.** 94%

target: Epidermal growth factor receptor (Homo sapiens) (UniProt P00533); experiment: Inhibition of human EGFR assessed as residual activity at 50 uM relative to control; conditions: not given; outline: as §2

**Q.** For `Cc1ccc(S(=O)(=O)N2CC(CCn3cnc4c(Br)ncnc43)Oc3cc(Cl)ccc32)cc1` (stereo unspecified), which Activity is on record?
**A.** 64%

**Q.** How did the Activity turn out when `Cc1ccc(S(=O)(=O)N2CC(CCn3cnc4c(Cl)nc(Cl)nc43)Oc3ccc(Br)cc32)cc1` (stereo unspecified) was run?
**A.** 59%

target: Receptor tyrosine-protein kinase erbB-2 (Homo sapiens) (UniProt P04626); experiment: Inhibition of human HER2 assessed as residual activity at 5 uM relative to control; conditions: not given; outline: as §2
Sequence (P04626 whole entry): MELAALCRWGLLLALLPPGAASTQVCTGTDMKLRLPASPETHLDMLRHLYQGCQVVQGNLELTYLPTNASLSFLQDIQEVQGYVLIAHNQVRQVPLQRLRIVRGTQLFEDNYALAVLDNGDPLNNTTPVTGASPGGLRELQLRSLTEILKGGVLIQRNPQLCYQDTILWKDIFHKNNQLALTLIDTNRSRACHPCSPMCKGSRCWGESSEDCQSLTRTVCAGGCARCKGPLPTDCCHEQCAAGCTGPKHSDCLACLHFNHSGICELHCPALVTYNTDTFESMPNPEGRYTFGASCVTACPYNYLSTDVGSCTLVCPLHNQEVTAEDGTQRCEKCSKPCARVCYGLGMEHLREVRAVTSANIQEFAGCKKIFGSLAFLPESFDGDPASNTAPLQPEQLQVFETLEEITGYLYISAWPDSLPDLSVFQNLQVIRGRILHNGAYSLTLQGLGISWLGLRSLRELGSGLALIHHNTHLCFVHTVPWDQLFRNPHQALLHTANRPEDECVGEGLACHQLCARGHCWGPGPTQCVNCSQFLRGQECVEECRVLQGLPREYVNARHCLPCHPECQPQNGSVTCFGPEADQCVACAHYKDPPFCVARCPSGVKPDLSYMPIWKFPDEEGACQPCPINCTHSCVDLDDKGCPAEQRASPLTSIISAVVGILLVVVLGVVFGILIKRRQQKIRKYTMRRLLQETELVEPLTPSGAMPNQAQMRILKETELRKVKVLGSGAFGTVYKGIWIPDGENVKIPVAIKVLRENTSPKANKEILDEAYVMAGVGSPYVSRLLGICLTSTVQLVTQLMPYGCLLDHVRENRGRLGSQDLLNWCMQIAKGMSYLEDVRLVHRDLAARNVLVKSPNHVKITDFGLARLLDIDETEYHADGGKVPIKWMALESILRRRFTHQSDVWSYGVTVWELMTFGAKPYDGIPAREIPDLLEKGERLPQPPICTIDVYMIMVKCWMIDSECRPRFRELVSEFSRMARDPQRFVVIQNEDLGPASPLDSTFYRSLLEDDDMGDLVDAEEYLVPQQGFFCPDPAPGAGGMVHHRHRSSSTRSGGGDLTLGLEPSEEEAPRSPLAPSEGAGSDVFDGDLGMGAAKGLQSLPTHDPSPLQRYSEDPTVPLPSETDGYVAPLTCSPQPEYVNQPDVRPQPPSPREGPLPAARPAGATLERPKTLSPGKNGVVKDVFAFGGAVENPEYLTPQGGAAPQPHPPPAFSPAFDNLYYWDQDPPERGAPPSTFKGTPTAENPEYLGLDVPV

**Q.** `Cc1ccc(S(=O)(=O)N2CC(CCn3cnc4c(Br)ncnc43)Oc3cc(Cl)ccc32)cc1` (stereo unspecified) was tested. Which Activity did it give?
**A.** 84%

**Q.** `Cc1ccc(S(=O)(=O)N2CC(CCn3cnc4c(Cl)nc(Cl)nc43)Oc3ccc(Br)cc32)cc1` (stereo unspecified) was tested. Which Activity did it give?
**A.** 78%

target: Receptor tyrosine-protein kinase erbB-2 (Homo sapiens) (UniProt P04626); experiment: Inhibition of human HER2 assessed as residual activity at 50 uM relative to control; conditions: not given; outline: as §2

**Q.** With `Cc1ccc(S(=O)(=O)N2CC(CCn3cnc4c(Br)ncnc43)Oc3cc(Cl)ccc32)cc1` (stereo unspecified) as the compound, how does the Activity read?
**A.** 65%

**Q.** For `Cc1ccc(S(=O)(=O)N2CC(CCn3cnc4c(Cl)nc(Cl)nc43)Oc3ccc(Br)cc32)cc1` (stereo unspecified), which Activity is on record?
**A.** 63%

target: Mitogen-activated protein kinase 1 (Homo sapiens) (UniProt P28482); experiment: Inhibition of human ERK2 assessed as residual activity at 5 uM relative to control; conditions: not given; outline: as §2
Sequence (P28482 whole entry): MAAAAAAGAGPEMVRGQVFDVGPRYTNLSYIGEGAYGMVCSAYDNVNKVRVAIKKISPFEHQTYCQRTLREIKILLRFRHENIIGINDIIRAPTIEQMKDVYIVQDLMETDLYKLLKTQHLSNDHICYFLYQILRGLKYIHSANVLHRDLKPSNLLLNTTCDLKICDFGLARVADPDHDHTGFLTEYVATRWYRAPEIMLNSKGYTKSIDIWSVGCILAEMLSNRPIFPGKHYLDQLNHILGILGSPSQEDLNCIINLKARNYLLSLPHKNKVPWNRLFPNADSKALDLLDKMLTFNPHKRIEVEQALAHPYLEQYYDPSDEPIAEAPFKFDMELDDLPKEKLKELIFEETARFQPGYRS

**Q.** Which Activity does the source give for `Cc1ccc(S(=O)(=O)N2CC(CCn3cnc4c(Br)ncnc43)Oc3cc(Cl)ccc32)cc1` (stereo unspecified) here?
**A.** 90%

**Q.** How did the Activity turn out when `Cc1ccc(S(=O)(=O)N2CC(CCn3cnc4c(Cl)nc(Cl)nc43)Oc3ccc(Br)cc32)cc1` (stereo unspecified) was run?
**A.** 86%

target: Mitogen-activated protein kinase 1 (Homo sapiens) (UniProt P28482); experiment: Inhibition of human ERK2 assessed as residual activity at 50 uM relative to control; conditions: not given; outline: as §2

**Q.** How did the Activity turn out when `Cc1ccc(S(=O)(=O)N2CC(CCn3cnc4c(Br)ncnc43)Oc3cc(Cl)ccc32)cc1` (stereo unspecified) was run?
**A.** 68%

**Q.** `Cc1ccc(S(=O)(=O)N2CC(CCn3cnc4c(Cl)nc(Cl)nc43)Oc3ccc(Br)cc32)cc1` (stereo unspecified) was tested. Which Activity did it give?
**A.** 66%

target: Mitogen-activated protein kinase 8 (Homo sapiens) (UniProt P45983); experiment: Inhibition of human JNK1 assessed as residual activity at 5 uM relative to control; conditions: not given; outline: as §2
Sequence (P45983 whole entry): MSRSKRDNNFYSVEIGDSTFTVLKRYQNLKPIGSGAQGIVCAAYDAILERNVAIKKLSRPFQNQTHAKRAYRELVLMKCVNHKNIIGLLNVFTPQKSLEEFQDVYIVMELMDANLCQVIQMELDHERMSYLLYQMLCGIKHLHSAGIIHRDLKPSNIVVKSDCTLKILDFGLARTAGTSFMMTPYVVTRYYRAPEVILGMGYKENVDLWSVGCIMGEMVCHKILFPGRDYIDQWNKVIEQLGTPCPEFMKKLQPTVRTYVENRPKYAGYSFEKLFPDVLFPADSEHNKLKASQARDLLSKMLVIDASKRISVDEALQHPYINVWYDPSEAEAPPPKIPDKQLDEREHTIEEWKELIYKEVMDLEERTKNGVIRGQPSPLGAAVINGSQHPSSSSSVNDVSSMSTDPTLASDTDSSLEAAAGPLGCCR

**Q.** With `Cc1ccc(S(=O)(=O)N2CC(CCn3cnc4c(Br)ncnc43)Oc3cc(Cl)ccc32)cc1` (stereo unspecified) as the compound, how does the Activity read?
**A.** 89%

**Q.** With `Cc1ccc(S(=O)(=O)N2CC(CCn3cnc4c(Cl)nc(Cl)nc43)Oc3ccc(Br)cc32)cc1` (stereo unspecified) as the compound, how does the Activity read?
**A.** 88%

target: Mitogen-activated protein kinase 8 (Homo sapiens) (UniProt P45983); experiment: Inhibition of human JNK1 assessed as residual activity at 50 uM relative to control; conditions: not given; outline: as §2

**Q.** How did the Activity turn out when `Cc1ccc(S(=O)(=O)N2CC(CCn3cnc4c(Br)ncnc43)Oc3cc(Cl)ccc32)cc1` (stereo unspecified) was run?
**A.** 47%

**Q.** Which Activity does the source give for `Cc1ccc(S(=O)(=O)N2CC(CCn3cnc4c(Cl)nc(Cl)nc43)Oc3ccc(Br)cc32)cc1` (stereo unspecified) here?
**A.** 44%

target: T1, LKB1-STRAD-MO25 complex (Homo sapiens) (UniProt Q15831+Q7RTN6+Q9Y376); experiment: Inhibition of human LKB1/MO25/STRADalpha assessed as residual activity at 5 uM relative to control; type: protein-complex assay; conditions: not given; outline: as §2

**Q.** For `Cc1ccc(S(=O)(=O)N2CC(CCn3cnc4c(Br)ncnc43)Oc3cc(Cl)ccc32)cc1` (stereo unspecified), which Activity is on record?
**A.** 94%

**Q.** For `Cc1ccc(S(=O)(=O)N2CC(CCn3cnc4c(Cl)nc(Cl)nc43)Oc3ccc(Br)cc32)cc1` (stereo unspecified), which Activity is on record?
**A.** 98%

target: T1, LKB1-STRAD-MO25 complex (Homo sapiens); experiment: Inhibition of human LKB1/MO25/STRADalpha assessed as residual activity at 50 uM relative to control; type: protein-complex assay; conditions: not given; outline: as §2

**Q.** How did the Activity turn out when `Cc1ccc(S(=O)(=O)N2CC(CCn3cnc4c(Br)ncnc43)Oc3cc(Cl)ccc32)cc1` (stereo unspecified) was run?
**A.** 129%

**Q.** Which Activity does the source give for `Cc1ccc(S(=O)(=O)N2CC(CCn3cnc4c(Cl)nc(Cl)nc43)Oc3ccc(Br)cc32)cc1` (stereo unspecified) here?
**A.** 95%

target: Mitogen-activated protein kinase 14 (Homo sapiens) (UniProt Q16539); experiment: Inhibition of human P38-alpha assessed as residual activity at 5 uM relative to control; conditions: not given; outline: as §2
Sequence (Q16539 whole entry): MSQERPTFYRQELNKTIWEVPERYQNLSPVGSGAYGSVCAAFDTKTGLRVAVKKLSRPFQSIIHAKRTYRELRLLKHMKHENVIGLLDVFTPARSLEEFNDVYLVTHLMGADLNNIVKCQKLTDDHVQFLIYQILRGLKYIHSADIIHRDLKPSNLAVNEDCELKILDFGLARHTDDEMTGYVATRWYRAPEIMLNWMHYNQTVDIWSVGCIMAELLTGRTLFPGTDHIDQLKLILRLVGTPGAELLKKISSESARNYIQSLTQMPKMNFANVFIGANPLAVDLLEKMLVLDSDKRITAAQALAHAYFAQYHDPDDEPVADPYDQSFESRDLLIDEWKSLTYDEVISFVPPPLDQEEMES

**Q.** For `Cc1ccc(S(=O)(=O)N2CC(CCn3cnc4c(Br)ncnc43)Oc3cc(Cl)ccc32)cc1` (stereo unspecified), which Activity is on record?
**A.** 91%

**Q.** Which Activity does the source give for `Cc1ccc(S(=O)(=O)N2CC(CCn3cnc4c(Cl)nc(Cl)nc43)Oc3ccc(Br)cc32)cc1` (stereo unspecified) here?
**A.** 97%

target: Mitogen-activated protein kinase 14 (Homo sapiens) (UniProt Q16539); experiment: Inhibition of human P38-alpha assessed as residual activity at 50 uM relative to control; conditions: not given; outline: as §2

**Q.** Which Activity does the source give for `Cc1ccc(S(=O)(=O)N2CC(CCn3cnc4c(Br)ncnc43)Oc3cc(Cl)ccc32)cc1` (stereo unspecified) here?
**A.** 112%

**Q.** For `Cc1ccc(S(=O)(=O)N2CC(CCn3cnc4c(Cl)nc(Cl)nc43)Oc3ccc(Br)cc32)cc1` (stereo unspecified), which Activity is on record?
**A.** 59%
